The target in experiment [1] is Beta-hexosaminidase (Homo sapiens). Description: Inhibition of human Placental beta-N-acetylglucosaminidase.
The nature of experiment [2]: Inhibition of bovine kidney beta-N-acetylglucosaminidase. On the set-up: species or system Bos taurus. Put shortly: (§1)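 β-N-Acetylglucosaminidase from bovine kidney, pH 4.5. The substrate is a p-nitrophenyl glycoside at 2 mM, with an appropriate amount of enzyme in a 1 mL mixture. The reaction is quenched with 2 mL of 400 mM Na₂CO₃, and p-nitrophenol is measured at 400 nm.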

The target in experiment [3] is T1, Alpha-N-acetylgalactosaminidase (Gallus gallus) (UniProt Q90744).
T1 sequence (whole entry): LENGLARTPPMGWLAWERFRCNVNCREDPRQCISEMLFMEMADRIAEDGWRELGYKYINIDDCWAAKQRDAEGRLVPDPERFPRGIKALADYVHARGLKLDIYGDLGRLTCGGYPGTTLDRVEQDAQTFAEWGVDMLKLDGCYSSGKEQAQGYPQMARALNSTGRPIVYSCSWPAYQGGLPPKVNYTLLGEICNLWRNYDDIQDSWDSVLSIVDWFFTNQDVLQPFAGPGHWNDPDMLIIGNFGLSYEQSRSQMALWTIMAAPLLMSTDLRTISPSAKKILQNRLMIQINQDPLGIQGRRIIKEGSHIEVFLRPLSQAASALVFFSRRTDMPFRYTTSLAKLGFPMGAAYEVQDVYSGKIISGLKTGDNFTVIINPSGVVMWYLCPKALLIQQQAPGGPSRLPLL
Description: Inhibition of chicken liver alpha-N-acetylgalactosaminidase at 1000 uM. The gist of the method:
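Chicken liver α-N-acetylgalactosaminidase at pH 4.0. The reaction (1 mL) holds 2 mM p-nitrophenyl glycoside and an appropriate amount of enzyme. It is stopped by 2 mL of 400 mM Na₂CO₃, and p-nitrophenol release is quantified at 400 nm.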

For a further experiment, the species on record is Bos taurus. Description: Inhibition of bovine liver beta-glucuronidase at 1000 uM. Put shortly:
(§2)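 Enzyme from bovine liver, run at pH 5.0. A p-nitrophenyl glycoside substrate (2 mM) is used in a 1 mL reaction with an appropriate amount of enzyme. Termination is by 2 mL of 400 mM Na₂CO₃, with spectrophotometric detection of liberated p-nitrophenol at 400 nm.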

Experiment [4] relates to Beta-hexosaminidase (Homo sapiens). Description: Inhibition of human Placental beta-N-acetylglucosaminidase at 1000 uM.
In a further experiment the test system is Escherichia coli. Description: Inhibition of Escherichia coli beta-glucuronidase at 1000 uM. The gist of the method: (§3)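 E. coli β-glucuronidase assayed at pH 6.8 in a 1 mL mixture containing 2 mM p-nitrophenyl glycoside substrate and an appropriate amount of enzyme. The reaction is stopped with 2 mL of 400 mM Na₂CO₃, and released p-nitrophenol is read at 400 nm.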

Experiment [5] in a line: Inhibition of bovine kidney beta-N-acetylglucosaminidase at 1000 uM. Particulars: Bos taurus. It counts as functional. The gist of the method: as §1
Experiment [6] in a line: Inhibition of bovine liver beta-glucuronidase. On the set-up: species or system Bos taurus. Put shortly:
as §2

The nature of experiment [7]: Inhibition of Escherichia coli beta-glucuronidase. Put shortly:
as §3

On to `O=C(O)[C@H]1NCC=C[C@@H]1O`, for which the half-maximal inhibitory concentration (IC50) in [1] was found to be 750 µM; in [2], 720 µM. The inhibition in experiment [3] is 25%; in the experiment listed under Bos taurus, 19%; in experiment [4], 60%; with Escherichia coli, 2%. For the same compound, the inhibition at 1000 µM in experiment [5] turned out to be 58%.
Consider `O=C(O)[C@@H]1NC[C@H](O)[C@@H](O)[C@@H]1O`, for which the inhibition came out at 3.4% in [3], 15.8% in the experiment filed under Bos taurus, 5.4% in [4] and 4.2% in the experiment on Escherichia coli. For the same compound, the inhibition at 1000 µM in experiment [5] amounted to 4.4%.
As for `O=C(O)[C@H]1NCCC[C@@H]1O`, the inhibition in experiment [3] amounted to 5.2%; in the experiment filed under Bos taurus, 0.89%; in experiment [4], 36%; with Escherichia coli, 31%. Also, 1000 µM produced 38% inhibition in experiment [5].
As for `O=C(O)[C@@H]1NC[C@H](O)[C@H](O)[C@H]1O`, the inhibition in experiment [3] turned out to be 4.4%; in the experiment listed under Bos taurus, 12%; in [4] it was 39%; with Escherichia coli it was 2.6%. The compound also returned an inhibition at 1000 µM in [5] of 18%.
As to `O=C(O)[C@@H]1NC[C@@H](O)[C@@H](O)[C@@H]1O`, the inhibition came out at 7.2% in experiment [3], 9.4% in the experiment filed under Bos taurus, 2.1% in experiment [4] and 1.2% in the experiment with Escherichia coli. The compound further returned an inhibition at 1000 µM in experiment [5] of 1.7%.
In the case of `O=C(O)[C@@H]1NC[C@@H](O)[C@@H](O)[C@H]1O`, the inhibition in experiment [3] was found to be 8.2%; in the experiment listed under Bos taurus, 3.1%; in experiment [4], 26%; in the experiment on Escherichia coli it was 1.3%. In addition, testing at 1000 µM in experiment [5] gave an inhibition of 10%.
On to `O=C(O)[C@H]1NC[C@H](O)[C@H](O)[C@@H]1O`, for which the inhibition in [3] was 4.5%; in the experiment listed under Bos taurus, 2.1%; in experiment [4] it was 26%; with Escherichia coli, 0.6%. Besides, 1000 µM produced 14% inhibition in experiment [5].
As for `O=C(O)[C@@H]1NCC=C[C@@H]1O`, the inhibition in [3] is 1.3%; in the experiment filed under Bos taurus, 10%; in experiment [4], 14%; in the experiment on Escherichia coli, 0.9%. The inhibition at 1000 µM in experiment [5] is 0.8%.
Turning to `O=C(O)[C@@H]1NCCC[C@@H]1O`, the inhibition amounted to 3.2% in [3], 15% in the experiment listed under Bos taurus, 46% in experiment [4] and 23% with Escherichia coli. The same compound yielded an inhibition at 1000 µM in experiment [5] of 47%.
`O=C(O)[C@H]1NC[C@@H](O)[C@H](O)[C@H]1O`: the inhibition came to 4.2% in experiment [3], 17.5% in the experiment filed under Bos taurus, 6.3% in [4] and 2.6% in the experiment with Escherichia coli. This compound displayed an inhibition at 1000 µM in experiment [5] of 4.8%.
Take `O=C(O)[C@H]1NCCC[C@H]1O`: the inhibition in experiment [3] was found to be 2.5%; in the experiment listed under Bos taurus it was 0.18%; in experiment [4] it was 30%; in the experiment on Escherichia coli, 24%. Moreover, the inhibition at 1000 µM in experiment [5] stood at 20%.
`O=C(O)[C@H]1NC[C@H](O)[C@@H](O)[C@H]1O`: the inhibition in experiment [3] was found to be 31%; in the experiment listed under Bos taurus it was 87%; in experiment [4], 2.6%; with Escherichia coli, 21%. This compound showed an IC50 in experiment [6] of 86 µM. In experiment [5], this compound displayed an inhibition at 1000 µM of 1.9%.
Turning to `O=C(O)[C@H]1NC[C@@H](O)[C@@H](O)[C@@H]1O`, the inhibition in experiment [3] is 3.8%; in the experiment filed under Bos taurus it was 14%; in [4], 28%; with Escherichia coli, 1%. For the same compound, the inhibition at 1000 µM in [5] was 0.5%.
`O=C(O)[C@H]1NC[C@@H](O)[C@H](O)[C@@H]1O`: the inhibition in [3] was determined as 11%; in the experiment listed under Bos taurus, 20%; in [4], 42%; with Escherichia coli it was 1.1%. Besides, 1000 µM produced 17% inhibition in [5].
On to `O=C(O)[C@@H]1NC[C@@H](O)[C@H](O)[C@@H]1O`, for which the inhibition in experiment [3] is 10%; in the experiment listed under Bos taurus, 7.1%; in [4], 0.8%; in the experiment with Escherichia coli, 6.3%. In [5], this compound returned an inhibition at 1000 µM of 0.5%.
Take `O=C(O)[C@H]1NC[C@H](O)[C@H](O)[C@H]1O`: the inhibition amounted to 21% in experiment [3], 8.8% in the experiment filed under Bos taurus, 7.6% in [4] and 2.3% with Escherichia coli. In experiment [5], this compound yielded an inhibition at 1000 µM of 5.5%.
With `O=C(O)[C@H]1NC[C@H](O)[C@@H](O)[C@@H]1O`, the inhibition in [3] came to 0.2%; in the experiment filed under Bos taurus, 95%; in experiment [4] it was 43%; in the experiment on Escherichia coli, 72%. In addition, the results for the IC50 in experiment [7] and in experiment [6] were 215 µM and 70 µM, respectively. The same compound had an inhibition constant (Ki) in experiment [7] of 400 µM. Besides, the inhibition at 1000 µM in experiment [5] came to 13%.
Consider `O=C(O)[C@@H]1NCC=C[C@H]1O`, for which the inhibition in experiment [3] amounted to 3.2%; in the experiment listed under Bos taurus, 0.2%; in [4] it was 14%; with Escherichia coli, 0.9%. Further, the inhibition at 1000 µM in experiment [5] came to 15%.
`O=C(O)[C@@H]1NCCC[C@H]1O`: the inhibition was 1.3% in [3], 0.62% in the experiment listed under Bos taurus, 25% in [4] and 20% in the experiment with Escherichia coli. In experiment [5], this compound gave an inhibition at 1000 µM of 32%.
As to `O=C(O)[C@@H]1NC[C@@H](O)[C@H](O)[C@H]1O`, the inhibition in [3] amounted to 1.3%; in the experiment listed under Bos taurus, 2.7%; in [4] it was 50%; in the experiment with Escherichia coli it was 5.4%. Testing at 1000 µM in [5] gave an inhibition of 11%.
As for `O=C(O)[C@H]1NCC=C[C@H]1O`, the inhibition in experiment [3] came out at 0.2%; in the experiment filed under Bos taurus, 8.6%; in experiment [4], 17%; in the experiment with Escherichia coli, 3.3%. Further, the inhibition at 1000 µM in [5] was determined as 7.3%.
With `O=C(O)[C@@H]1NC[C@H](O)[C@@H](O)[C@H]1O`, the inhibition amounted to 4% in experiment [3], 6.8% in the experiment listed under Bos taurus, 42% in [4] and 5.2% in the experiment on Escherichia coli. This compound also had an inhibition at 1000 µM in experiment [5] of 27%.

One may read the IC50 as the concentration at which inhibition is half-maximal. For orientation: inhibition means the percentage by which the read-out fell short of the control. High values mean strong suppression, low ones little suppression. Broadly, the Ki is a measure of affinity in units of concentration, obtained from inhibition or displacement. Low readings indicate tighter binding, high ones weaker binding.

The values are drawn from ChEMBL document CHEMBL1139431, “Synthesis of both enantiomers of hydroxypipecolic acid derivatives equivalent to 5-azapyranuronic acids and evaluation of their inhibitory activities against glycosidases” (Bioorg Med Chem, 2008).
